pIC50: −log10 of the molar value. The source made the active and inactive calls. The rule behind the calls is not given here.
Experiments:
CFPAC-1 = assay: Antiproliferative activity against human CFPAC-1 cells after 72 hrs by MTT assay; type: functional, cell-based; conditions: CFPAC-1, 72 h
In short: (§1)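 Cells seeded at 5000/well on day 0 in medium with 10% FBS, 2 mM L-glutamine, penicillin/streptomycin, 37 °C, 5% CO2. Compounds added at five 10-fold dilutions with DMSO ≤0.1%, then 72 h exposure. MTT absorbance converted to percentage growth versus untreated wells. IC50 by linear regression between bracketing concentrations. Quadruplicate points, three independent experiments.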

A549 [1] = assay: Antiproliferative activity against human A549 cells after 72 hrs by MTT assay; type: functional, cell-based; conditions: A549, 72 h; in short: as §1
SW-620 = assay: Antiproliferative activity against human SW620 cells after 72 hrs by MTT assay; type: functional, cell-based; conditions: SW-620, 72 h; in short: as §1
WI-38 = assay: Antiproliferative activity against human WI38 cells after 72 hrs by MTT assay; type: cell-based; conditions: WI-38, 72 h; in short: as §1
HeLa = assay: Antiproliferative activity against human HeLa cells after 72 hrs by MTT assay; type: functional, cell-based; in short: as §1
MAP kinase p38 [2] = target: T1, MAP kinase p38 (Homo sapiens, UniProt O15264+Q15759+Q16539+P53778); assay: Inhibition of MAPK p38 (unknown origin); type: protein assay
A549 [3] = assay: Downregulation of PDE5 protein expression in human A549 cells at 2 times antiproliferative IC50 after 48 hrs by Western blot method; type: functional, cell-based
In short: (§2)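 Lysis in RIPA buffer (20 mM Tris-HCl pH 7.5, 150 mM NaCl, EDTA, EGTA, 1% NP-40, 1% deoxycholate, protease inhibitors). Blocking 1 h in 4% BSA/TBST, primary antibody overnight at 4 °C, HRP secondary 1 h, chemiluminescence. Densitometry normalised to alpha-tubulin; two independent experiments.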

[4] = target: Cellular tumor antigen p53 (Homo sapiens) (UniProt P04637); assay: Inhibition of p53 phosphorylation at Ser-15 residue in human A549 cells at 2 times antiproliferative IC50 after 48 hrs by Western blot method; type: cell-based; in short: as §2
A549 [5] = assay: Induction of apoptosis in human A549 cells assessed as viable cells at 2 times antiproliferative IC50 after 48 hrs by Annexin V-FITC/propidium iodide staining based fluorescence microscopic method (reference value: 99.48%); type: functional
A549 [6] = assay: Downregulation of TGM2 protein expression in human A549 cells at 2 times antiproliferative IC50 after 48 hrs by Western blot method; type: functional, cell-based; in short: as §2
A549 [7] = assay: Downregulation of CDK9/CyclinT1 protein expression in human A549 cells at 2 times antiproliferative IC50 after 48 hrs by Western blot method; type: functional, cell-based; in short: as §2
A549 [8] = assay: Induction of apoptosis in human A549 cells assessed as necrotic cells at 2 times antiproliferative IC50 after 48 hrs by Annexin V-FITC/propidium iodide staining based fluorescence microscopic method (reference value: 0%); type: functional
A549 [9] = assay: Induction of apoptosis in human A549 cells assessed as early apoptotic cells at 2 times antiproliferative IC50 after 48 hrs by Annexin V-FITC/propidium iodide staining based fluorescence microscopic method (reference value: 0.52%); type: functional
MAP kinase p38 [10] = target: T1, MAP kinase p38; assay: Inhibition of p38 phosphorylation at Thr180/Tyr182 residues in human A549 cells at 2 times antiproliferative IC50 after 48 hrs by Western blot method; type: cell-based; in short: as §2
A549 [11] = assay: Induction of apoptosis in human A549 cells assessed as late apoptotic cells at 2 times antiproliferative IC50 after 48 hrs by Annexin V-FITC/propidium iodide staining based fluorescence microscopic method (reference value: 0%); type: functional
[12] = Selectivity ratio of IC50 for human CFPAC-1 cells to IC50 for human SW620 cells; type: functional
[13] = Selectivity ratio of IC50 for human HeLa cells to IC50 for human SW620 cells; type: functional
[14] = Selectivity ratio of IC50 for human A549 cells to IC50 for human SW620 cells; type: functional

Chain of Cellular tumor antigen p53 (Homo sapiens) (P04637 whole entry, looked up): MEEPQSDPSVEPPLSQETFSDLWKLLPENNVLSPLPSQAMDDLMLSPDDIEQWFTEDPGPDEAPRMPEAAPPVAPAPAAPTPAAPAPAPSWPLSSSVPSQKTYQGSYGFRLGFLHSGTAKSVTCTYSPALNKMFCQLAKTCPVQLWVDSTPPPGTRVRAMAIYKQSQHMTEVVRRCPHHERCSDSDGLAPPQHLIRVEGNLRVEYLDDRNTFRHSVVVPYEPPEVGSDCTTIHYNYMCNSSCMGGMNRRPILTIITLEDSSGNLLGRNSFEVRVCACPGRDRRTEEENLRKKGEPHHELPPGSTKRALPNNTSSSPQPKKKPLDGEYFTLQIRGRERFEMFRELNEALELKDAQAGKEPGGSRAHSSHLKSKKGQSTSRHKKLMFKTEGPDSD

Compound | pIC50 (CFPAC-1) | pIC50 (A549 [1]) | pIC50 (SW-620) | pIC50 (WI-38) | pIC50 (HeLa) | also measured
CC(C)NC(=N)c1ccc2[nH]c(-c3ccc(OCc4cn(-c5ccccc5)nn4)cc3)nc2c1 | < 4.00 | < 4.00 | 4.21 | 6.00 | 4.78 | –
N=C(N)c1ccc2[nH]c(-c3ccc(OCc4cn(-c5ccc(Cl)cc5)nn4)cc3)nc2c1 | 4.73 | 7.30 | 5.12 | 5.30 | 6.10 | –
CC(C)NC(=N)c1ccc2[nH]c(CCc3cn(-c4ccc(Cl)cc4)nn3)nc2c1 | 4.44 | 4.48 | 4.25 | 5.43 | 5.51 | –
CC(C)NC(=N)c1ccc2[nH]c(-c3ccc(OCc4cn(-c5ccc(I)cc5)nn4)cc3)nc2c1 | 5.29 | 7.10 | 6.16 | 6.70 | 6.29 | –
Cc1ccc(-n2nc(C(C)(C)C)cc2NC(=O)Nc2nc(CCOCc3ccncc3)cs2)cc1 | – | – | – | – | – | IC50 (MAP kinase p38 [2]): 0.586 µM
c1ccc(-n2cc(COc3ccc(-c4nc5cc(C6=NCCN6)ccc5[nH]4)cc3)nn2)cc1 | 4.58 | 4.30 | 4.53 | 7.00 | 5.11 | –
O=c1[nH]cc(F)c(=O)[nH]1 [FLUOROURACIL] | – | 5.55 | – | – | – | –
Cl.c1ccc(Cn2cc(COc3ccc(-c4nc5cc(C6=NCCN6)ccc5[nH]4)cc3)nn2)cc1 | 4.54 | 7.15 | 4.55 | 5.16 | 5.18 | Activity (A549 [3]): Active; inhibition [4]: Active; Activity (A549 [5]): 49.71%; Activity (A549 [6]): Active; Activity (A549 [7]): Active; Activity (A549 [8]): 6.43%; Activity (A549 [9]): 27.49%; inhibition (MAP kinase p38 [10]): Active; Activity (A549 [11]): 16.37%
N=C(N)c1ccc2[nH]c(-c3ccc(OCc4cn(-c5ccc(I)cc5)nn4)cc3)nc2c1 | 4.67 | 6.35 | 6.02 | 6.21 | 5.19 | –
Fc1ccc(-n2cc(COc3ccc(-c4nc5cc(C6=NCCN6)ccc5[nH]4)cc3)nn2)cc1 | < 4.00 | < 4.00 | 5.64 | 7.05 | 6.01 | –
CC(C)NC(=N)c1ccc2[nH]c(-c3ccc(OCc4cn(-c5ccc(Cl)cc5)nn4)cc3)nc2c1.Cl | < 4.00 | 7.30 | 4.31 | 5.09 | 4.76 | Activity (A549 [3]): inactive; inhibition [4]: Active; Activity (A549 [5]): 28.89%; Activity (A549 [6]): inactive; Activity (A549 [7]): inactive; Activity (A549 [8]): 2.78%; Activity (A549 [9]): 28.33%; inhibition (MAP kinase p38 [10]): Active; Activity (A549 [11]): 40%
N=C(N)c1ccc2[nH]c(-c3ccc(OCc4cn(-c5ccccc5)nn4)cc3)nc2c1 | 4.52 | 4.27 | 4.50 | 5.09 | 4.72 | –
CC(C)NC(=N)c1ccc2[nH]c(-c3cn(-c4ccc(Cl)cc4)nn3)nc2c1 | 4.80 | 4.57 | 4.49 | 5.16 | 6.07 | –
Clc1ccc(-n2cc(-c3nc4cc(C5=NCCN5)ccc4[nH]3)nn2)cc1 | 6.08 | 5.41 | 5.78 | 5.57 | 6.16 | –
Brc1ccc(-c2c[nH]c([C@@H]3Cc4ccccc4CN3)n2)cc1 | – | – | – | – | – | IC50 (MAP kinase p38 [2]): 1.9 µM
CC(C)NC(=N)c1ccc2[nH]c(-c3ccc(OCc4cn(Cc5ccc(Cl)cc5)nn4)cc3)nc2c1 | < 4.00 | 5.30 | 4.44 | 6.15 | < 4.00 | –
Clc1ccc(-n2cc(COc3ccc(-c4nc5cc(C6=NCCN6)ccc5[nH]4)cc3)nn2)cc1 | 4.77 | 7.22 | 5.44 | 5.65 | 6.66 | –
Cl.Clc1ccc(Cn2cc(COc3ccc(-c4nc5cc(C6=NCCN6)ccc5[nH]4)cc3)nn2)cc1 | 5.17 | 5.03 | 7.30 | 5.24 | 5.30 | Ratio IC50 [12]: >100; Ratio IC50 [13]: >100; Ratio IC50 [14]: >100
N=C(N)c1ccc2[nH]c(-c3ccc(OCc4cn(-c5ccc(C(F)(F)F)cc5)nn4)cc3)nc2c1 | 5.68 | 6.08 | 6.44 | 6.28 | 6.49 | –
Clc1ccc(-n2cc(COc3ccc(-c4nc5ccc(Cl)cc5[nH]4)cc3)nn2)cc1 | 5.43 | 5.54 | 5.37 | 5.82 | 5.45 | –
CC(C)NC(=N)c1ccc2[nH]c(-c3ccc(OCc4cn(-c5ccc(C(F)(F)F)cc5)nn4)cc3)nc2c1 | < 4.00 | 4.07 | 4.30 | 6.49 | 4.86 | –
CC(C)NC(=N)c1ccc2[nH]c(-c3ccc(OCc4cn(Cc5ccccc5)nn4)cc3)nc2c1 | < 4.00 | 5.21 | 4.23 | 4.18 | 5.06 | –
N=C(N)c1ccc2[nH]c(-c3ccc(OCc4cn(Cc5ccccc5)nn4)cc3)nc2c1 | 4.46 | 5.02 | 4.51 | 6.05 | 4.86 | –
Ic1ccc(-n2cc(COc3ccc(-c4nc5cc(C6=NCCN6)ccc5[nH]4)cc3)nn2)cc1 | 6.07 | < 4.00 | 6.43 | 6.66 | 6.38 | –
N=C(N)c1ccc2[nH]c(-c3ccc(OCc4cn(-c5ccc(F)cc5)nn4)cc3)nc2c1 | < 4.00 | 4.09 | 4.42 | 6.15 | 5.13 | –
Clc1ccc(-n2cc(COc3ccc(-c4nc5ccccc5[nH]4)cc3)nn2)cc1 | < 4.00 | 5.10 | 4.00 | 5.95 | < 4.00 | –
CC(C)NC(=N)c1ccc2[nH]c(-c3ccc(OCc4cn(-c5ccc(F)cc5)nn4)cc3)nc2c1 | 6.15 | 5.08 | 4.42 | 6.18 | 6.23 | –
FC(F)(F)c1ccc(-n2cc(COc3ccc(-c4nc5cc(C6=NCCN6)ccc5[nH]4)cc3)nn2)cc1 | 6.19 | 6.23 | 5.20 | 6.16 | 5.57 | –

Reference: ChEMBL document CHEMBL4130552, “Design, synthesis and biological evaluation of novel benzimidazole amidines as potent multi-target inhibitors for the treatment of non-small cell lung cancer” (Eur J Med Chem, 2018)
